29 molecules from ChEMBL document CHEMBL2417552, “Screen of pseudopeptidic inhibitors of human sirtuins 1-3: two lead compounds with antiproliferative effects in cancer cells” (J Med Chem, 2013) can be followed below.

Assay [1] concerns the target T1, NAD-dependent protein deacetylase sirtuin-1 (Homo sapiens) (UniProt Q96EB6).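 Note: recombinant GST-tagged human SIRT1 enzyme assay with KI177 substrate, fluorescence read 1 h after enzyme addition, inhibition expressed relative to control.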
T1 sequence (whole entry): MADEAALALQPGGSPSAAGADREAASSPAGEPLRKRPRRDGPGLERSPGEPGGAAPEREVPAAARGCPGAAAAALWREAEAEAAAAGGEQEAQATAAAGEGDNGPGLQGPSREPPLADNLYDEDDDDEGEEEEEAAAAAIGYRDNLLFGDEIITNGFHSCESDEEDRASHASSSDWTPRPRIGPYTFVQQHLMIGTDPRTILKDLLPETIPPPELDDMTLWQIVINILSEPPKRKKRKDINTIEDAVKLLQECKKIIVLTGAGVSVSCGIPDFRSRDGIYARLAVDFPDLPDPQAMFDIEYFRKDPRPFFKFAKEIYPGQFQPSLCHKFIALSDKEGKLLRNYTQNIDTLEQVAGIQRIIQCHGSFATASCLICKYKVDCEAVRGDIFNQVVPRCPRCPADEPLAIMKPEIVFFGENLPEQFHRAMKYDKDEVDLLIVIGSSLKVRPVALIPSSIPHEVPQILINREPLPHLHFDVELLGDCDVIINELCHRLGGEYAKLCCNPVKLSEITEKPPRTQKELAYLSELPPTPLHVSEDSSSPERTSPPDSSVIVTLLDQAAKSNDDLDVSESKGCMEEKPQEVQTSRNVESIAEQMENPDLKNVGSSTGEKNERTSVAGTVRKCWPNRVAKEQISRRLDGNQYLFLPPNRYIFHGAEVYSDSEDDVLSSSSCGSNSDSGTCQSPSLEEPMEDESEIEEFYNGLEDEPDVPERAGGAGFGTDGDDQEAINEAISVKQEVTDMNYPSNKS
As to conditions: at 50 µM.

In assay [2] the target is T2, NAD-dependent protein deacetylase sirtuin-2 (Homo sapiens) (UniProt Q8IXJ6).
T2 sequence (whole entry): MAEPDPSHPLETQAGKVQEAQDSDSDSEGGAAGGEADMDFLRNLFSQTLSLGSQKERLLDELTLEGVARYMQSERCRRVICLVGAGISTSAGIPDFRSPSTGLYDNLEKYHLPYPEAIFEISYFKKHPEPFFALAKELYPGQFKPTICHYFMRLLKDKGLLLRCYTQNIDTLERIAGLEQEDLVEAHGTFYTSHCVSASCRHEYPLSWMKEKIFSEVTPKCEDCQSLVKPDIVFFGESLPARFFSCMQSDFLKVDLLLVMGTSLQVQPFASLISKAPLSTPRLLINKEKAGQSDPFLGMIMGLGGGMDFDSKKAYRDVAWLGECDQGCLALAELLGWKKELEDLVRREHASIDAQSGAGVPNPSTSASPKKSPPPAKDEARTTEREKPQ
Put plainly: Inhibition of human recombinant GST-tagged SIRT2 using KI179 as substrate at 50 uM preincubated for 5 mins followed by enzyme addition measured after 1 hr by fluorescence assay relative to control. The gist of the method:
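Recombinant GST-SIRT2, Fluor de Lys assay in SIRT assay buffer. Acetylated peptide KI179 at 0.7 Km (Km 198 µM) and NAD+ at 0.9 Km (reported Km 547 µM). Buffer, substrate, NAD+ and compound in DMSO preincubated 5 min at room temperature. Enzyme added to start; 1 h at 37 °C. Developer with 2 mM nicotinamide added; 45 min at 37 °C; fluorescence read. Mean ± SD, ≥3 experiments.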

The target of assay [3] is T3, NAD-dependent protein deacetylase sirtuin-3, mitochondrial (Homo sapiens) (UniProt Q9NTG7).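 Note: recombinant His-tagged human SIRT3 with KI179 substrate, fluorescence read after 1 h, inhibition expressed relative to control.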
T3 sequence (whole entry): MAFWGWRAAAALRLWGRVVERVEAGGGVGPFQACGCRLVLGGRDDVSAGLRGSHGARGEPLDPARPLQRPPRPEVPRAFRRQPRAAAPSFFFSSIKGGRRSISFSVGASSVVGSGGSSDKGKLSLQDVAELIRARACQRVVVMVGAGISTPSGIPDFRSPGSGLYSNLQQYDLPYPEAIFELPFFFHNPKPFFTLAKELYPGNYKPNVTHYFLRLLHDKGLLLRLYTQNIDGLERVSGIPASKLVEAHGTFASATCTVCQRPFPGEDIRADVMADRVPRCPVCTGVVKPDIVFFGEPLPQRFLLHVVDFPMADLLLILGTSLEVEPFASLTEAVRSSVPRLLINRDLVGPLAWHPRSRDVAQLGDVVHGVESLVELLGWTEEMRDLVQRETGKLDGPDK
The settings on record: at 50 µM.

Take `CC(=S)NCCCC[C@H](NC(=O)[C@@H]1CCCN1C(=O)OC(C)(C)C)C(=O)NCCc1cccnc1`: the inhibition in assay [1] turned out to be 66%; in assay [2], 49%; in assay [3], 68%.
As for `CC(=S)NCCCC[C@H](NC(=O)OCc1ccccc1)C(=O)Nc1ccccc1`, the inhibition came to 83% in assay [1], 81% in assay [2] and 62% in assay [3].
For `CC(=S)NCCCC[C@H](NC(=O)CN(C)C)C(=O)Nc1ccccc1`, in that order: 62%, 18% and 16%.
As to `CC(=S)NCCCC[C@H](NC(=O)OC(C)(C)C)C(=O)NCCc1cccnc1`, the inhibition in assay [1] is 41%; in assay [2], 28%; in assay [3], 24%.
Taken in the same sequence, the figures for `CC(=S)NCCCC[C@H](NC(=O)OCc1ccccc1)C(=O)NCC(O)c1ccccc1` (some centres not stated) were 77%, 54% and 45%.
For `CC(=S)NCCCC[C@H](NC(=O)CCc1ccccc1F)C(=O)Nc1cccnc1`, in that order: 94%, 74% and 72%.
Taken in the same sequence, the figures for `CC(=S)NCCCC[C@H](NC(=O)[C@@H]1CCCN1)C(=O)Nc1ccccc1` were 86%, 13% and 19%.
With `CC(=S)NCCCC[C@H](NC(=O)[C@@H]1C[C@@H](O)CN1C(=O)OCc1ccccc1)C(=O)NCc1ccccc1`, the inhibition came to 97% in assay [1], 87% in assay [2] and 93% in assay [3].
Taken in the same sequence, the figures for `CC(=S)NCCCC[C@H](NC(=O)OCc1ccccc1)C(=O)NCCc1c[nH]c2ccc(OCc3ccccc3)cc12` were 87%, 79% and 68%.
As for `CC(=S)NCCCC[C@H](NC(=O)OCc1ccccc1)C(=O)NCC(=O)c1ccccc1`, the inhibition was determined as 97% in assay [1], 94% in assay [2] and 74% in assay [3].
Taken in the same sequence, the figures for `CC(=S)NCCCC[C@H](NC(=O)OCc1ccccc1)C(=O)NCCc1c[nH]c2ccccc12` were 85%, 61% and 46%.
On to `CC(=S)NCCCC[C@H](NC(=O)[C@@H]1CCCN1C(=O)OC(C)(C)C)C(=O)Nc1ccccc1`, for which the results for the inhibition in assay [1], in assay [2] and in assay [3] were 80%, 44% and 45%, respectively.
`CC(=S)NCCCC[C@H](NC(=O)CCc1cccnc1)C(=O)NCC(=O)c1ccccc1`: the inhibition was 95% in assay [1], 58% in assay [2] and 62% in assay [3].
For `CC(=S)NCCCC[C@H](NC(=O)CCc1ccccc1)C(=O)Nc1cccnc1`, in that order: 83%, 21% and 39%.
For `CC(=S)NCCCC[C@H](NC(=O)CCc1cccnc1)C(=O)Nc1ccccc1`, the results for the inhibition in assay [1], in assay [2] and in assay [3] were 82%, 39% and 44%, respectively.
For `CC(=S)NCCCC[C@H](NC(=O)CCc1ccccc1)C(=O)NCC(=O)c1ccccc1`, in that order: 96%, 65% and 68%.
Taken in the same sequence, the figures for `CC(=S)NCCCC[C@H](NC(=O)C[C@@H]1NC(=O)[C@H](Cc2ccccc2)NC1=O)C(=O)NCC(=O)c1ccccc1` were 96%, 73% and 61%.
For `CC(=S)NCCCC[C@H](NC(=O)[C@@H]1C[C@@H](O)CN1C(=O)OCc1ccccc1)C(=O)Nc1ccccc1`, in that order: 90%, 54% and 69%.
As for `CC(=S)NCCCC[C@H](NC(=O)OC(C)(C)C)C(=O)NCC(=O)c1ccccc1`, the inhibition is 91% in assay [1], 87% in assay [2] and 63% in assay [3].
Turning to `CC(=S)NCCCC[C@H](NC(=O)CCCc1ccccc1)C(=O)NCC(=O)c1ccccc1`, the inhibition in assay [1] amounted to 98%; in assay [2] it was 76%; in assay [3], 72%.
Taken in the same sequence, the figures for `CC(=S)NCCCC[C@H](NC(=O)CCCCCCc1ccccc1)C(=O)NCc1ccccc1` were 99%, 74% and 87%.
For `CC(=S)NCCCC[C@H](NC(=O)OCc1ccccc1)C(=O)NCCc1ccccc1`, in that order: 72%, 52% and 41%.
Consider `CC(=S)NCCCC[C@H](NC(=O)OCc1ccccc1)C(=O)N[C@@H](C)C(N)=O`, for which the inhibition worked out at 96% in assay [1], 86% in assay [2] and 85% in assay [3].
For the molecule `CC(=S)NCCCC[C@H](NC(=O)CCCCCc1ccccc1)C(=O)NCC(=O)c1ccccc1`, the inhibition is 98% in assay [1], 83% in assay [2] and 82% in assay [3].
As to `CC(=S)NCCCC[C@H](NC(=O)CCCCCc1ccccc1)C(=O)NCc1ccccc1`, the inhibition is 100% in assay [1], 71% in assay [2] and 84% in assay [3].
Taken in the same sequence, the figures for `CC(=S)NCCCC[C@H](NC(=O)OCc1ccccc1)C(=O)Nc1cccnc1` were 84%, 70% and 59%.
For `CC(=S)NCCCC[C@H](NC(=O)OCc1ccccc1)C(=O)NCC(N)=O`, in that order: 91%, 72% and 77%.
Consider `CC(=S)NCCCC[C@H](NC(=O)[C@@H]1CCCN1C(=O)OC(C)(C)C)C(=O)NCC(=O)c1ccccc1`, for which the inhibition in assay [1] was 97%; in assay [2], 95%; in assay [3], 76%.
Consider `CC(=S)NCCCC[C@H](NC(=O)OCc1ccccc1)C(=O)NCc1ccccc1`, for which the inhibition in assay [1] is 91%; in assay [2], 67%; in assay [3], 71%.

Usually inhibition stands for how much of the control response was suppressed.
